Laboratory results published in ChEMBL document CHEMBL2169850, “3,6-bis(3-alkylguanidino)acridines as DNA-intercalating antitumor agents” (Eur J Med Chem, 2012).
Activity calls are given as the source filed them. The rule behind the calls is not given here.

How the values were obtained:
HL-60 [1] = test: Induction of apoptosis in human HL60 cells at 5 to 25 uM incubated for 24 hrs by AnnexinV/propidium iodide staining method; assay type: functional, cell-based
Method in brief: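 HL-60 cells (1.5 × 10^5) were treated at 5–25 µM for 24, 48 or 72 h and harvested. They were stained with Annexin V-FITC for 10 min in HEPES/CaCl2/NaCl binding buffer, washed, briefly stained with PI (1 mg/mL) and analysed by flow cytometry for apoptosis and necrosis. Mean ± SD, n ≥ 3.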

HL-60 [2] = test: Cell cycle arrest in human HL60 cells assessed as accumulation at S phase at 15 uM incubated for 24 hrs by flow cytometry (reference value: 44.41 +/- 0.77%); assay type: functional
HL-60 [3] = test: Antiproliferative activity against human HL60 cells assessed as cell number at 15 uM incubated for 24 hrs by Coulter counting method; assay type: functional
Method in brief: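 HL-60 cells in RPMI with 10% heat-inactivated FCS, antibiotics and amphotericin, 37 °C, 5% CO2, seeded in 60 mm dishes. Compound added at 5, 15 or 25 µM for 24, 48 or 72 h. Absolute cell counts taken by Coulter counter and expressed as percentage of untreated control. Mean ± SD of at least three independent experiments; one-way ANOVA with Tukey test, p < 0.05.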

Nucleic Acid [4] = test: Binding affinity to calf thymus DNA by spectrofluorimetric titration assay; assay type: nucleic-acid assay; conditions: Bos taurus
Method in brief: (§1)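 Fluorescence titration at 25 °C in 0.01 M Tris, pH 7.4. Compound (9.58 × 10^-6 M) was titrated with ctDNA from 0 to 2.57 × 10^-4 M bp, excited at 384 nm, and emission recorded from 400 to 600 nm. K and n were obtained from McGhee–von Hippel fits of Scatchard data.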

HL-60 [5] = test: Induction of necrosis in human HL60 cells at 5 to 25 uM incubated for 24 hrs by AnnexinV/propidium iodide staining method; assay type: functional, cell-based
Method in brief: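 HL-60 cells (1.5 × 10^5) were exposed to compound, then stained 10 min with Annexin V-FITC in HEPES/CaCl2/NaCl binding buffer. Cells were washed, briefly stained with propidium iodide and analysed by flow cytometry for apoptotic and necrotic fractions. Mean ± SD of at least three independent experiments.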

HL-60 [6] = test: Drug uptake in human HL60 cells with normal morphology at 50 uM incubated for 18 hrs by fluorescence microscopy; assay type: ADME, cell-based; conditions: hl-60, 18 h
Method in brief: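 HL-60 cells were treated with 50 µM compound for 18 h, washed with PBS, resuspended in HBSS and mounted as native slides. Cells were imaged by inverted fluorescence microscopy at 40×, with excitation 360/40 and emission 470/40. The fluorescence channel was merged with brightfield images.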

Nucleic Acid [7] = test: Binding affinity to calf thymus DNA at 9.6 uM by spectrofluorimetric titration assay; assay type: nucleic-acid assay; conditions: Bos taurus; method in brief: as §1

Row | K (Nucleic Acid [4]) [×10⁵ /M] | Drug uptake (HL-60 [6]) | Activity (Nucleic Acid [7]) | SMILES | Activity (HL-60 [1]) | Activity (HL-60 [2]) | Activity (HL-60 [3]) [%] | Activity (HL-60 [5])
1 | 5.26 | – | – | CCNC(=N)Nc1ccc2cc3ccc(NC(=N)NCC)cc3nc2c1.Cl.Cl.O | inactive | inactive | 78.95 | inactive
2 | 1.25 | Active | Active | CCCCCCNC(=N)Nc1ccc2cc3ccc(NC(=N)NCCCCCC)cc3nc2c1.Cl.Cl.O | – | 46.58% | 74.49 | –
